Data as given in PubChem BioAssay.
Results filed as inconclusive are left out.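 Rule for the calls, unless noted: active = viability increase at or above a cutoff of the median across tested compounds plus 3 SD (cut at about 8.5% in these data, passing the limit was not always enough); inconclusive = some gains above the cutoff, reason not given; inactive = the rest.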

Tests used:
[1] = S. cerevisiae growth inhibition in permissive medium (OD615), pilot counter-assay for S. cerevisiae lifespan shortening project, permissive growth control (AID 705;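 active = growth inhibition above 25% in both replicates, a cutoff set 3 SD above the mean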); settings: OD615, 24 h, at 10 µM, active compounds read high
Method in brief: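 assay system = Saccharomyces cerevisiae strain carrying genetically modified DeaD replicative-lifespan system | technique = absorbance (optical density) at 615 nm | buffer or medium = permissive raffinose/galactose medium | timing = cells pre-grown 4 h, then 24 h compound exposure, 30 °C humidified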

[2] = S. cerevisiae growth inhibition in restrictive medium, OD615, pilot screen, restrictive growth control, yeast lifespan reduction project (AID 706;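 active = growth inhibition above a set limit, 3 SD over mean compound inhibition, in both replicates, cut at about 43% in these data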;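 note: modified DeaD lifespan yeast strain shifted to restrictive glucose medium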); settings: OD615, 48 h, at 10 µM, active compounds read high
Method in brief: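 System: modified S. cerevisiae. Buffer or medium: CSMM-D glucose medium. Incubation: 4 h pre-growth plus 48 h compound exposure, 30 °C. Detection: absorbance (optical density) measured at 615 nm.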

[3] = doxorubicin toxicity protection in MRP-1 cells – H69AR cells, CellTiter-Glo, duplicate, MRP-1 activator project, pilot screen (AID 807); settings: H69AR viability with doxorubicin, CellTiter-Glo luminescence; at 10 µM; active compounds read high;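 note: compound pretreatment 18-22 h then 72 h combined with doxorubicin; 0% = doxorubicin alone and 100% = vehicle without doxorubicin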
[4] = viability of HCT116 without oncogenic beta-catenin – human colon tumor cells, pilot screen (AID 823;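 active = cell viability at or below a set limit in both duplicate runs, the limit being the all-compound median minus 4 SD, cut at about 23% in these data, passing the limit was not always enough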;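 note: 0% = wells killed by 20 µM Hyamine and 100% = untreated DMSO cell wells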); settings: HCT116 beta-catenin knockout viability, CellTiter-Glo, 60 h; at 10 µM; active compounds read low
[5] = viability of PTEN-null HCT116 cells – cell-based, HCT116 clonal line, CellTiter-Glo, pilot screen (AID 824;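 active = viability at or below 27.92% in each of two runs, the all-compound median minus 4 SD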;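 note: 0% = 20 µM Hyamine control and 100% = vehicle cell control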); settings: HCT116 PTEN-deleted viability, 60 h, at 10 µM, active compounds read low
[6] = RAM pathway blockade in budding yeast – dse1pr::URA3 reporter, 5-FOA selection, pilot screen (AID 869;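 active = inhibition over a set limit, the all-compound mean plus 3 SD, in both replicate runs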;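 note: 0% = DMSO wells with no growth and 100% = 10 µM 1-NA-PP1 with full growth; RAM network block rescues cells from 5-FOA so hits raise OD615 growth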); settings: S. cerevisiae dse1pr::URA3 5-FOA growth, OD615, 2 d; at 10 µM; active compounds read high; strain carries analog-sensitive mutant Cbk1 kinase
[7] = RAM signaling pathway blockade in yeast – S. cerevisiae, Pdr1DBD-CYC8 efflux-inhibited sensitized strain, primary screen (AID 1298;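 active = RAM network inhibition above 8.4% in each of two replicates, 3 SD over the compound average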;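 note: 0% = DMSO untreated cells without growth and 100% = 10 µM 1-NA-PP1 full growth; higher means more yeast growth rescued from 5-FOA killing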); settings: S. cerevisiae cbk1-as DSE1-URA3 strain, 5-FOA growth OD615, 2 d; at 50 µM; active compounds read high

CCn1ncc(C2=NOC(C(=O)Nc3c(C)nn(Cc4ccc(F)cc4)c3C)C2)c1C (configuration not stated)
inactive: growth inhibition [1] -7.87% | growth inhibition [2] -11.5% | viability increase [3] 0.42% | viability [4] 93.5% | viability [5] 88.7% | inhibition [6] 1.59% | RAM network inhibition [7] 1.41%

O=C1CCc2cc(S(=O)(=O)NC(Cc3ccccc3)C(=O)NC3CCCC3)ccc2N1 (configuration not stated)
inactive: growth inhibition [1] -11.3% | growth inhibition [2] -9.16% | viability increase [3] -0.35% | viability [4] 96.8% | viability [5] 98.8% | inhibition [6] 1.86% | RAM network inhibition [7] 0.41%

O=C(CSc1nc2c(c(=O)n1-c1ccc(Br)cc1)SCC2)NCC1CCCO1 (configuration not stated)
inactive: growth inhibition [1] -11.1% | growth inhibition [2] -8.53% | viability increase [3] -1.02% | viability [4] 97.9% | viability [5] 101% | inhibition [6] 1.69% | RAM network inhibition [7] 2.63%

CC1(C)Cc2c(sc3nc(-c4cccs4)n(N)c(=O)c23)CO1
inactive: growth inhibition [1] -10.5% | growth inhibition [2] 18.5% | viability increase [3] -6.5% | viability [4] 42.1% | viability [5] 45.5% | inhibition [6] 0.19% | RAM network inhibition [7] 1.7%

Cc1nc2c(c(C)nn2-c2ccccc2)c(C)c1Cl
inactive: growth inhibition [1] -4.98% | growth inhibition [2] -5.5% | viability increase [3] -2.73% | viability [4] 88.6% | viability [5] 87.9% | inhibition [6] 3.09% | RAM network inhibition [7] 2.46%

O=S(=O)(c1ccc(Cl)c(Cl)c1)N1CCc2nc3ccccc3n2CC1
inactive: growth inhibition [1] -5.17% | growth inhibition [2] 4.47% | viability increase [3] -1.28% | viability [4] 98.9% | viability [5] 102% | inhibition [6] 1.75% | RAM network inhibition [7] 6.73%

CSC1=N/C(=C\c2ccc(C)o2)C(=O)S1
inactive: growth inhibition [1] -2.35% | growth inhibition [2] 1.15% | viability increase [3] -2.31% | viability [4] 104% | viability [5] 102% | inhibition [6] 0.93% | RAM network inhibition [7] -0.21%

COc1ccc(N2CCCCn3c2nc2c3c(=O)[nH]c(=O)n2C)cc1
inactive: growth inhibition [1] -18.4% | growth inhibition [2] -15.6% | viability increase [3] -2.97% | viability [4] 90.3% | viability [5] 90.9% | inhibition [6] 1.88% | RAM network inhibition [7] 2.42%

O=C(Nc1ccc(N2CCCC2)c(Cl)c1)c1ccco1
inactive: growth inhibition [1] -2.11% | growth inhibition [2] 8.76% | viability increase [3] 0.68% | viability [4] 91.5% | viability [5] 89.1% | inhibition [6] 1.51% | RAM network inhibition [7] 0.62%

NC(=O)CCc1c[nH]c2ccccc12
inactive: growth inhibition [1] -1.2% | growth inhibition [2] -4.15% | viability increase [3] -3.35% | viability [4] 91% | viability [5] 94.2% | inhibition [6] 2.47% | RAM network inhibition [7] 5.98%

COc1ccc(N(CC(=O)Nc2ccc3c(c2)OCO3)S(C)(=O)=O)c(OC)c1
inactive: growth inhibition [1] -12.6% | growth inhibition [2] -4.5% | viability increase [3] -2.19% | viability [4] 97.9% | viability [5] 96.5% | inhibition [6] 1.41% | RAM network inhibition [7] 4.05%

O=C1CCC(C(=O)N(c2ccccc2)C2(C(=O)NC3CCCCC3)CCCCC2)N1 (configuration not stated)
inactive: growth inhibition [1] 1.54% | growth inhibition [2] 2.4% | viability increase [3] -0.07% | viability [4] 94.3% | viability [5] 97.2% | inhibition [6] 0.505% | RAM network inhibition [7] 1.6%

CC1=C(C(=O)OC2CCCCC2)C(c2ccco2)n2ncnc2N1 (configuration not stated)
inactive: growth inhibition [1] -9.02% | growth inhibition [2] 4.91% | viability increase [3] -1.43% | viability [4] 90.7% | viability [5] 88.8% | inhibition [6] 1.47% | RAM network inhibition [7] 5.64%

O=C(Cn1cc2c(n1)CCCC2)N1CCOCC1
inactive: growth inhibition [1] -13.2% | growth inhibition [2] -4.99% | viability increase [3] -0.03% | viability [4] 99.4% | viability [5] 108% | inhibition [6] 0.095% | RAM network inhibition [7] 6.94%

CN1C(=O)c2cccc(NC(=O)Cc3ccccc3)c2C1=O
inactive: growth inhibition [1] 1.68% | growth inhibition [2] 15.6% | viability increase [3] -1.47% | viability [4] 111% | viability [5] 91.1% | inhibition [6] 0.625% | RAM network inhibition [7] -0.88%

Cc1sc2nc3ccc(N4CCCC4)nn3c(=O)c2c1C
inactive: growth inhibition [1] -0.905% | growth inhibition [2] 18.9% | viability increase [3] -2.12% | viability [4] 70.1% | viability [5] 75% | inhibition [6] 0.845% | RAM network inhibition [7] 2.93%

CC1Cc2nc(SCC(=O)Nc3nccs3)n(Cc3ccccc3)c(=O)c2S1 (configuration not stated)
inactive: growth inhibition [1] 4.49% | growth inhibition [2] 8.66% | viability increase [3] -2.23% | viability [4] 94.8% | viability [5] 88.4% | inhibition [6] 2.21% | RAM network inhibition [7] 3.83%

COc1ccc(N=CC2=C(O)CC(C)(C)CC2=O)cc1
inactive: growth inhibition [1] 6.45% | growth inhibition [2] -2.8% | viability increase [3] -3.24% | viability [4] 97.5% | viability [5] 101% | inhibition [6] 0.71% | RAM network inhibition [7] 1.73%

Cc1ccc(N2CC(c3nc4ccccc4[nH]3)CC2=O)c(C)c1 (configuration not stated)
inactive: growth inhibition [1] -14.1% | growth inhibition [2] -17% | viability increase [3] 0.06% | viability [4] 107% | viability [5] 94.4% | inhibition [6] 1.45% | RAM network inhibition [7] 0.01%

O=C(NCc1ccncc1)C(F)(F)C(F)(F)C(=O)NCc1ccncc1
inactive: growth inhibition [1] -0.215% | growth inhibition [2] -3.65% | viability increase [3] -1.87% | viability [4] 93.9% | viability [5] 85.4% | inhibition [6] 1.33% | RAM network inhibition [7] 1.22%

Cc1ccc(-n2ncc3c(N4CCC5(CC4)OCCO5)ncnc32)c(C)c1
inactive: growth inhibition [1] 1.21% | growth inhibition [2] 6.06% | viability increase [3] -7.95% | viability [4] 80.3% | viability [5] 83.8% | inhibition [6] 0.765% | RAM network inhibition [7] -1.04%

CCC(C)NC(=O)CCCCCn1c(=O)[nH]c2cc(OC)c(OC)cc2c1=O (configuration not stated)
inactive: growth inhibition [1] -18.5% | growth inhibition [2] -7.55% | viability increase [3] -2.36% | viability [4] 88% | viability [5] 93% | inhibition [6] 0.065% | RAM network inhibition [7] 2.96%

O=C(COC(=O)c1ccco1)Nc1ccc(Br)cc1
inactive: growth inhibition [1] -15.4% | growth inhibition [2] -14.3% | viability increase [3] -1.81% | viability [4] 93.5% | viability [5] 99.3% | inhibition [6] 1.45% | RAM network inhibition [7] 2.21%

COCCNC(=O)CN(c1ccc(C)cc1)S(=O)(=O)c1ccc(SC)cc1
inactive: growth inhibition [1] -10.6% | growth inhibition [2] -12.2% | viability increase [3] -0.9% | viability [4] 96.2% | viability [5] 84.2% | inhibition [6] 0.71% | RAM network inhibition [7] 5.17%

CCc1c(C)nc2[nH]nc(-c3ccccc3)n2c1=O
inactive: growth inhibition [1] -20.2% | growth inhibition [2] -10.2% | viability increase [3] 0.32% | viability [4] 96.2% | viability [5] 99.1% | inhibition [6] 1.69% | RAM network inhibition [7] 4.8%

O=C(CCCCCn1c(=O)[nH]c2ccsc2c1=O)N1CCN(C2CCCCC2)CC1
inactive: growth inhibition [1] -5.63% | growth inhibition [2] -0.345% | viability increase [3] -1.81% | viability [4] 95.3% | viability [5] 92.3% | inhibition [6] 1.38% | RAM network inhibition [7] 3%

Cn1nc(-c2ccc(Cl)cc2)c2cc(C(=O)N3CCCC3)sc21
inactive: growth inhibition [1] -8.92% | growth inhibition [2] -9.39% | viability increase [3] -2.97% | viability [4] 96.9% | viability [5] 85.7% | inhibition [6] 1.97% | RAM network inhibition [7] 3.39%

CC(C)N(Cc1nc(-c2ccccc2)no1)C(=O)Cc1ccccc1
inactive: growth inhibition [1] -14.4% | growth inhibition [2] -16.3% | viability increase [3] -2.2% | viability [4] 87.1% | viability [5] 79.3% | inhibition [6] -0.4% | RAM network inhibition [7] 2.86%

CCN(CC)C(=O)c1sc(NC(=O)c2ccoc2C)c(C(=O)OC)c1C
inactive: growth inhibition [1] -5.36% | growth inhibition [2] 5.77% | viability increase [3] -1.15% | viability [4] 83.4% | viability [5] 90.6% | inhibition [6] 1.33% | RAM network inhibition [7] 7.43%

COc1cccc(NC=C2C(=O)OC3(CCCCC3)OC2=O)c1
inactive: growth inhibition [1] -8.74% | growth inhibition [2] 5.97% | viability increase [3] -1.85% | viability [4] 95.1% | viability [5] 104% | inhibition [6] 2.04% | RAM network inhibition [7] 5.16%

c1ccc(Cn2ncc3ccccc32)cc1
inactive: growth inhibition [1] -3.05% | growth inhibition [2] 4.4% | viability increase [3] -1.05% | viability [4] 94.8% | viability [5] 98% | inhibition [6] -0.165% | RAM network inhibition [7] -0.97%

COCCNC(=O)CN1C(=O)COc2ccc(Cl)cc21
inactive: growth inhibition [1] -4.28% | growth inhibition [2] 6.35% | viability increase [3] -1.25% | viability [4] 111% | viability [5] 97.9% | inhibition [6] 1.12% | RAM network inhibition [7] 5.23%

N#Cc1nc(COc2cccc(Cl)c2)oc1NCc1ccco1
inactive: growth inhibition [1] -14% | growth inhibition [2] 3.77% | viability increase [3] -2.87% | viability [4] 89% | viability [5] 89.4% | inhibition [6] 1.65% | RAM network inhibition [7] 7.41%

Cc1ccc(C)c(N2CCN(C(=O)C3CCCN(S(=O)(=O)c4cnc[nH]4)C3)CC2)c1 (configuration not stated)
inactive: growth inhibition [1] 5.12% | growth inhibition [2] -0.49% | viability increase [3] 2.66% | viability [4] 94.9% | viability [5] 95.4% | inhibition [6] 2.12% | RAM network inhibition [7] -0.52%

CCOC(=O)N1CCN(CC(=O)Nc2cc3c(cc2C(C)=O)OCO3)CC1
inactive: growth inhibition [1] 2.37% | growth inhibition [2] 13% | viability increase [3] -3.17% | viability [4] 94.2% | viability [5] 98.9% | inhibition [6] 0.555% | RAM network inhibition [7] 2.4%

COc1cccc(-c2nn(C)c3sc(C(=O)N4CCOCC4)cc23)c1
inactive: growth inhibition [1] 6.62% | growth inhibition [2] 9.91% | viability increase [3] -2.47% | viability [4] 97.5% | viability [5] 94.9% | inhibition [6] 1.45% | RAM network inhibition [7] 5.9%
